For test [1], the target named is T1, hA3AR (Homo sapiens, UniProt P0DMS8).
T1 sequence (P0DMS8 1-318): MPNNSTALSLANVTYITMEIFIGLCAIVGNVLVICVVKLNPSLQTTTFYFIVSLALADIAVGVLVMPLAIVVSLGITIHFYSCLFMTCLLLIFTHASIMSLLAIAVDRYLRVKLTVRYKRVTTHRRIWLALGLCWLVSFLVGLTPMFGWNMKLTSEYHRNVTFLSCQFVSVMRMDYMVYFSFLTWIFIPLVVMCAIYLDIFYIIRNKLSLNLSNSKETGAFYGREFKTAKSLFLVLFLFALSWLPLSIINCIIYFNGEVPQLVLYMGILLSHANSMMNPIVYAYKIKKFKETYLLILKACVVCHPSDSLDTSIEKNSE
Briefly: FCM competitive binding in hA3AR-CHO whole cells with MRS5218. Conditions: read-out: FCM binding at hA3AR, Ki, MRS5218 30 nM tracer, 60 min at 37 °C, 0.4 M sucrose.

Test [2] deals with T2, mA3AR (Mus musculus, UniProt Q61618).
T2 sequence (Q61618 1-319): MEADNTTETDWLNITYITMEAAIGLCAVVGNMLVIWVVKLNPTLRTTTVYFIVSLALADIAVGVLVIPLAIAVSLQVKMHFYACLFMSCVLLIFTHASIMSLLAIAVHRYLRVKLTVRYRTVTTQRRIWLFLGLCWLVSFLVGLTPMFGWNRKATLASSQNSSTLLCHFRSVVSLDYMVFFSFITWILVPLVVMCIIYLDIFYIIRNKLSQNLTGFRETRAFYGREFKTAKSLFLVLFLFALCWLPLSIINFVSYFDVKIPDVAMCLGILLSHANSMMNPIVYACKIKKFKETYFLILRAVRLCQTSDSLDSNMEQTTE
Put plainly: FCM binding. In a few lines: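 HEK293 cells stably expressing mouse A3AR, grown in DMEM with 10% FBS and 0.6 mg/ml G418. Cells were incubated with fluorescent agonist (5–1,000 nM) at 37 °C for varied times. […] Cells were washed in ice-cold PBS and detached with 0.2% EDTA. MFI was read in FL-4 (635 nm laser) and fitted by non-linear least squares.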

Test [3] concerns the target T1, hA3AR. Put plainly: FCM of MRS5704 in AR-expressing HEK293 cells. The format is binding.
The target of test [4] is T3, mA1AR (Mus musculus, UniProt Q60612).
T3 sequence (Q60612 1-326): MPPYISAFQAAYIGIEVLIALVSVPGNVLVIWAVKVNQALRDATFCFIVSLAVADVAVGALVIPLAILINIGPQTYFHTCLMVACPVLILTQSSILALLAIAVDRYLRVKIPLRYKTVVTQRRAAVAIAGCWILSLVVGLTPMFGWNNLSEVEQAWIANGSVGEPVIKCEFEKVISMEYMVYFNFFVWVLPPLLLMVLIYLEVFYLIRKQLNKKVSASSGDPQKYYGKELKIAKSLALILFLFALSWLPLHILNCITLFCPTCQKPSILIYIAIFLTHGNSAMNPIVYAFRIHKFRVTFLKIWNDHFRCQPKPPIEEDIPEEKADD
The format is binding. Conditions: read-out: Ki, A1AR (mouse), n = 3-4. In short, it runs like this: (§1)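 Membranes from HEK293 cells stably expressing the mouse receptor were used in a competition assay following the human-receptor protocol. Test compound at increasing concentrations was incubated with radioligand and membranes in 50 mM Tris-HCl, pH 7.5, with 10 mM MgCl2, at 25 °C for 60 min. Bound and free were separated by GF/B filtration with ice-cold Tris washes. […] Ki was calculated from IC50 by nonlinear fitting.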

The target in test [5] is T4, mA2AAR (Mus musculus, UniProt Q60613). The format is binding. To be noted: read-out: Ki, A2AAR (mouse), n = 3-4. In a few lines: as §1
T4 sequence (Q60613 whole entry): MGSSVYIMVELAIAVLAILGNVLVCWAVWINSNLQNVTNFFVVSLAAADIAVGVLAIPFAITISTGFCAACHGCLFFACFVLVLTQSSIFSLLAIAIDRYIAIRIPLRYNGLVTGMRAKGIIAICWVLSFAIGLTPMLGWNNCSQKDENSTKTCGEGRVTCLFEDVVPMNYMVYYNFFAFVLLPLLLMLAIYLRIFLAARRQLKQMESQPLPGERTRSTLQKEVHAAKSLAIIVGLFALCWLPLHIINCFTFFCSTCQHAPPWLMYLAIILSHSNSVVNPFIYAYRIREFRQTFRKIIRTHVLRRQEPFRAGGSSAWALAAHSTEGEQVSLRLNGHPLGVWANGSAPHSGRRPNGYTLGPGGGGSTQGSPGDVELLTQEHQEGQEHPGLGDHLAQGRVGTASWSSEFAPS
In test [6] the target is T2, mA3AR. Format: binding. Conditions: read-out: Ki, A3AR (mouse), n = 3-4. In a few lines:
as §1

A further test deals with T5, mA2BAR (Mus musculus, UniProt Q60614).
T5 sequence (Q60614 1-332): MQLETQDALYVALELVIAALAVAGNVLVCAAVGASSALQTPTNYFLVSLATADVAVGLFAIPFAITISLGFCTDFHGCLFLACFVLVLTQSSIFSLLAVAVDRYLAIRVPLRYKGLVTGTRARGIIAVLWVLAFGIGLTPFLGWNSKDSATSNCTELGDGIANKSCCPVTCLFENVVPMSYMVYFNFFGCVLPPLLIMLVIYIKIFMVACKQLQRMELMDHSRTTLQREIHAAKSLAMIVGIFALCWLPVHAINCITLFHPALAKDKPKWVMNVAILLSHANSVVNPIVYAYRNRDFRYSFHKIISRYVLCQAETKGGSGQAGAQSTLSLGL
Briefly: FCM binding in HEK293 cells expressing mA2BAR. To be noted: 1 µM, 2 h. In a few lines: (§2)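 Stable HEK293 lines expressing the mouse receptor were grown in DMEM with 10% FBS, 2 mM L-glutamine, penicillin/streptomycin and 0.6 mg/ml G418, then plated for 24 h at 37 °C, 5% CO2. At about 80% confluency, the fluorescent agonist (range 5–1000 nM) was added in fresh medium at 37 °C. Cells were then washed in ice-cold PBS, detached with 0.2% EDTA, spun twice at 400 × g and resuspended in PBS. MFI was read by flow cytometry (635 nm laser, FL-4, log mode).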

The target of test [7] is T3, mA1AR. Briefly: FCM binding in HEK293 cells expressing mA1AR. Conditions: 1 µM, 2 h. In a few lines: as §2
The target of test [8] is T4, mA2AAR. Briefly: FCM binding in HEK293 cells expressing mA2AAR. Conditions: 1 µM, 2 h. In short, it runs like this:
as §2

The next test has as its target T6, hA1AR (Homo sapiens, UniProt P30542).
T6 sequence (P30542 1-326): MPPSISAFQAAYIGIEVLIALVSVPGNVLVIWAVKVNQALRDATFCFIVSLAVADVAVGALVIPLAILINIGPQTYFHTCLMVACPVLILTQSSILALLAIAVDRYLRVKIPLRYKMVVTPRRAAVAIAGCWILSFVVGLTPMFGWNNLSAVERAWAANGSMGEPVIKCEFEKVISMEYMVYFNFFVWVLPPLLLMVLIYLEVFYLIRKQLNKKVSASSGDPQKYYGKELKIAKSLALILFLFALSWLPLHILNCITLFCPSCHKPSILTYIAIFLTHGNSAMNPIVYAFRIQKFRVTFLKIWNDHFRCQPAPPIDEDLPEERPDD
Conditions: inhibition of radioligand binding at 10 µM, ref [19],[21],[22]; cited from earlier work.

Another test has as its target hA2AAR (Homo sapiens, UniProt P29274). Conditions: read-out: Ki, A2AAR, ref [21],[22]; cited from earlier work.

Values joined by “and” are separate entries in the source; they are usually repeats but may differ in a detail not shown here. Equal entries are not always repeated.

We go through three compounds from PMC3604185 (Biochemical pharmacology, 2013).

The term Ki denotes a measure of affinity in units of concentration, obtained from inhibition or displacement.

Sequence of hA2AAR (P29274 whole entry): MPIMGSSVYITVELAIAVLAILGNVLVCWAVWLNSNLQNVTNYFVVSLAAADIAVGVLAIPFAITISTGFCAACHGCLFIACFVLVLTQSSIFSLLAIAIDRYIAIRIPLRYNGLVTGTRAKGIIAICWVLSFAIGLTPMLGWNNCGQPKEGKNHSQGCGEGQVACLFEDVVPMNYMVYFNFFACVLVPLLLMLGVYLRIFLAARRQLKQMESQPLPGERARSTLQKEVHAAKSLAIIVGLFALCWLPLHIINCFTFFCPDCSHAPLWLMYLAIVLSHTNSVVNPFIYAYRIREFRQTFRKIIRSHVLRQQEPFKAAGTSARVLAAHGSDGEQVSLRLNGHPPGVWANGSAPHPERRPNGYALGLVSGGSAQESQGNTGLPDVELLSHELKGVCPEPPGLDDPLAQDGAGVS

For `OC[C@H]1O[C@@H](n2cnc3c(NC4CCCC4)ncnc32)[C@H](O)[C@@H]1O` [CPA], the inhibitory constant (Ki) at hA3AR [1] is 88.4 ± 13.6 nM.
Take `CNC(=O)[C@@]12C[C@@H]1[C@@H](n1cnc3c(NCc4cccc(Cl)c4)nc(C#Cc4ccc5ccc6cccc7ccc4c5c67)nc31)[C@H](O)[C@@H]2O` [Compound 2, (1S,2R,3S,4R,5S)-4-(6-(3-chlorobenzylamino)-2-(pyren-1-ylethynyl)-9H-purin-9-yl)-2,3-dihydroxy-N-methylbicyclo[3.1.0]hexane-1-carboxamide]: on mA3AR [2] (AR-expressing HEK293 cells), the “specific fluorescent binding by FCM, mA3AR” value is “failed to show specific fluorescent binding”. Moreover, the “specific fluorescent binding by FCM, hA3AR” value at hA3AR [3] is listed as “failed to show specific fluorescent binding”.
With “(1′S,2′R,3′S,4′S,5′S)-4′-[6-(3-chlorobenzylamino)-2-(N-cyanine(β-aminoethylaminocarbonyl)-1-butynyl)-9-yl]-2′,3′-dihydroxybicyclo[3.1.0]hexane-1′-carboxylic acid N-methylamide [Compound 1]”, the inhibitory constant (Ki) at mA1AR [4] is 143 nM; on mA2AAR [5], 717 ± 19 nM; on mA3AR [6], 261 ± 29 nM; at hA2AAR, 4730 nM. Also, the t1/2 of dissociation at mA3AR [2] (5 nM for 2 h, then NECA (100 µM)) was determined as 39.4 ± 4.2 min. Besides, the t1/2 of association at mA3AR [2] (5 nM, listed as MRS5218) was 38 min and 37.8 ± 2.9 min. Moreover, the “specific labeling of mA3AR-HEK293 cells” value on mA3AR [2] (50-300 nM, 2 h, nonspecific with 100 µM NECA) is on record as “specifically labeled mA3AR-HEK293 cells versus cells expressing other AR subtypes”. Besides, at mA3AR [2] (read-out: Kd app, saturation, whole cells, 2 h, absence of sucrose), the Kd came to 7.52 ± 0.49 nM. The Bmax on mA3AR [2] (saturation, whole cells, 2 h, absence of sucrose) is on record as 99,420±18,110 MESF/cell. In addition, the “specific binding to mA2BAR-HEK293 cells” value on mA2BAR is recorded as “became detectable”. Besides, the “specific binding to mA1AR-HEK293 cells” value on mA1AR [7] was “not observed”. Further, the “specific binding to mA2AAR-HEK293 cells” value at mA2AAR [8] is “not observed”. The “% inhibition, A1AR” value at hA1AR was “h: 36%”.
